In publication PMC11439338 (BMC Chemistry, 2024):
pKi: −log10 of the molar value. “Also recorded” adds a separate entry of the source.

Experiments:
[1] = tested on: mushroom tyrosinase (EC 1.14.18.1); test: In vitro mushroom tyrosinase inhibition assay; format: biochemical; conditions: SAR discussion
[2] = molecular target: mushroom tyrosinase (Agaricus bisporus, UniProt C7FF04); test: Kinetic study of tyrosinase inhibition; format: biochemical
Summary of the method: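 Mushroom tyrosinase diphenolase activity; test compound in DMSO, pre-incubated 20 min at 28 °C with enzyme (added as 600 U mL−1 solution) in 50 mM phosphate buffer pH 6.8. Inhibitor 5–50 µM; L-Dopa 0.1–1.5 mM. Dopachrome at 490 nm read each minute for 10 min; initial velocity from linear segment. Lineweaver–Burk plots gave Km and Vmax; Ki from slope versus inhibitor concentration.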

mushroom tyrosinase, sequence (C7FF04 1-392): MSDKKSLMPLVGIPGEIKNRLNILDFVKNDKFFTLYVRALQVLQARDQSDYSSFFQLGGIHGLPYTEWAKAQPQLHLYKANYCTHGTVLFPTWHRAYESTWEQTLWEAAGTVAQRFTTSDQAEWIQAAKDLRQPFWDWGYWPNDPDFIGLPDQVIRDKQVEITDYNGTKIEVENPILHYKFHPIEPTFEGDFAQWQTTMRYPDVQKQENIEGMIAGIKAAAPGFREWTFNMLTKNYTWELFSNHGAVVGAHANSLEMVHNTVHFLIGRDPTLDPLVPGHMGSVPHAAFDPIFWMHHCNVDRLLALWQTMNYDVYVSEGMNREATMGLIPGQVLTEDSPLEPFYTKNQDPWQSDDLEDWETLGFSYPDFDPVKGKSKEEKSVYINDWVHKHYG

activity against tyrosinase (in words) [1]	pKi [2]	SMILES	type of inhibition ([2]; Lineweaver-Burk plot, L-Dopa substrate)
no activity	–	CC1(C)CC(=O)C2=C(C1)OC(N)=C(C#N)C2c1ccc(OCc2ccc(F)cc2)cc1 (stereo not drawn) [6c, 2-Amino-4-(4-((4-fluorobenzyl)oxy)phenyl)-7,7-dimethyl-5-oxo-5,6,7,8-tetrahydro-4H-chromene-3-carbonitrile]	–
–	4.79	CC1(C)CC(=O)C2=C(C1)OC(N)=C(C#N)C2c1ccc(OCc2ccc(C#N)cc2)cc1 (stereo not drawn) [6f, 2-Amino-4-(4-((4-cyanobenzyl)oxy)phenyl)-7,7-dimethyl-5-oxo-5,6,7,8-tetrahydro-4H-chromene-3-carbonitrile]	competitive inhibition; also recorded: competitive inhibitor
